# This is a sample that favours compounds with a hit; in the whole collection about 1.6% have one here.
# S100A4 inh HTS: inhibitors of S100A4-myosin IIA peptide binding, primary screen, biochemical, fluorescence polarization, TAMRA-MyoIIA peptide; Protein S100-A4 (Homo sapiens), P26447; AID 652163, 2013; 360,000 tested, 0.14% active; inhibition, % at 10.7 µM;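 active means mean inhibition of at least 70% across replicates, with every replicate also reaching that level; inconclusive means mean inhibition reaches 70% but some replicates fall short; inactive means mean inhibition below 70%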
#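 Material: S100A4 monomer (human). Medium: Calcium-containing HEPES buffer, pH 7.2. Probe or stimulus: labelled myosin peptide probe, 5 nM. Compound dosing: one concentration per compound. Timing: polarization read 5 min after assay mix addition, stable 5–60 min. Benchmarks: DMSO as neutral control, TFP as positive control.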
# SR-BI DiI inh: inhibitors of SR-BI mediated HDL lipid uptake, primary screen, ldlA[mSR-BI] cells, fluorescence, single point. Scavenger receptor class B member 1 (Mus musculus), Q61009. ldlA[mSR-BI] CHO cells, DiI-HDL uptake fluorescence, 3 h. inhibition, % at 12.5 µM. 320,000 tested, 0.96% active;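 active means mean replicate inhibition of at least 70% and a set share of replicates each scoring 70 or more; inconclusive means meets just one of the two criteria; inactive means fails both criteria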;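 further: 0% = median of neutral control wells and 100% = median of positive control wells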
# PvdQ inh: P. aeruginosa PvdQ acylase inhibitors, primary screen, biochemical, fluorescence, plate reader and imaging, single point | purified PvdQ acylase | PvdQ acylase [Pseudomonas aeruginosa LESB58] | inhibition, % at 10 µM | 340,000 tested, 0.063% active | AID 488965, 2010; in the data active means inhibition above about 30%, passing the limit was not always enough; inconclusive means no clear call, values can overlap the other calls;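 further: 0% = vehicle neutral wells and 100% = reference inhibitor wells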
# dFosB act-1: activators of delta FosB homodimer, primary screen, biochemical, fluorescence polarization, TAMRA-CDK5 oligo, single point; 340,000 tested, 0.99% active; activation, % at 25 µM; Protein FosB (Mus musculus), P13346; purified delta FosB; percent of positive-control signal above neutral wells;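 active means mean activation above about 17%, with every replicate also reaching it, limit read from the data, passing the limit was not always enough; inconclusive means only one of the two conditions met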
# RAD54 inh: inhibitors of human RAD54 branch migration, primary screen, biochemical, fluorescence, single point | DNA repair and recombination protein RAD54-like (Homo sapiens), Q92698 | RAD54 Holliday junction branch migration, FAM/BHQ fluorescence | inhibition, % at 10.4 µM | 360,000 tested, 0.14% active | AID 602329, 2012;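 active means mean normalized replicate activity at least 40 and at least half of replicates scoring 40 or more; inconclusive means only one of the two criteria met; inactive means mean below 40 and under half of replicates reaching 40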;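 further: 0% = median of neutral control wells and 100% = median of positive control wells; inhibitors cause a drop in the FAM fluorescence signal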
# Target sequence (Q92698 whole entry, looked up): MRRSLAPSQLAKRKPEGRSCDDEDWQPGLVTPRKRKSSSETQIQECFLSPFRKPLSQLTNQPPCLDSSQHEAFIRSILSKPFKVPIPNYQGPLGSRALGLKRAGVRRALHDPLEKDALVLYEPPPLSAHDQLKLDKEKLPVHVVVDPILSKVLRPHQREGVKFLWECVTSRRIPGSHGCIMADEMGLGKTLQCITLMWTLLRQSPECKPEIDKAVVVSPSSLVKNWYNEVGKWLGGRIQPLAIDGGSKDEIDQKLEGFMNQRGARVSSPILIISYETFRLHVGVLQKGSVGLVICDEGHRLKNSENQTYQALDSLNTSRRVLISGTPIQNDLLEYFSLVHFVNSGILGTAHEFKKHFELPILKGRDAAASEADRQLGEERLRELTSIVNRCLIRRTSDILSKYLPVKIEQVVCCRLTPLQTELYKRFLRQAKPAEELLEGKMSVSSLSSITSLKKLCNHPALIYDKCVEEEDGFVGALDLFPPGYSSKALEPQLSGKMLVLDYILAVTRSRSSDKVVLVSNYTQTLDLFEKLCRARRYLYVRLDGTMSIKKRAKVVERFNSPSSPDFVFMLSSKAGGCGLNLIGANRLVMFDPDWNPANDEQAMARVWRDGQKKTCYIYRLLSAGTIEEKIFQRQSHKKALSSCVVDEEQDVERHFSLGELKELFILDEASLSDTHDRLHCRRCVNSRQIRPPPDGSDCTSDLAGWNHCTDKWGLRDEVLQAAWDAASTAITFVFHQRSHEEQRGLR
# SR-BI uptake up: activators of SR-BI mediated DiI-HDL uptake, primary screen, ldlA[mSR-BI] CHO cells, DiI fluorescence | 3 h; 100 = double the neutral-control signal | AID 504775, 2011 | activation, % at 12.5 µM | 320,000 tested, 0.096% active;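 active means mean replicate activation of at least 60% and every replicate at or above 60%; inconclusive means mean or all-replicate condition met, but not both; inactive means mean below 60% and not all replicates reaching 60%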;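 further: 0% = median plate neutral-control signal and 100% = twice that signal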
#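 Assay system: LDL receptor-deficient CHO ldlA cells overexpressing murine SR-BI / Medium: BSA-supplemented, HEPES-buffered Ham's F12, pH 7.4 / Probe or stimulus: DiI-labelled HDL at 10 µg/mL final / Timing: compound with DiI-HDL co-incubation, 3 h at 37 °C / Technique: bottom-read cell fluorescence after medium removal, ex 550/em 595 nm / Measure: HDL uptake via cellular fluorescence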
# dFosB act-2: activators of mouse delta FosB DNA binding, confirmation, biochemical, fluorescence polarization, TAMRA-CDK5 oligo, cherry-picked samples; activation, % at 24.9 µM; AID 588690, 2011; 2,400 tested, under 10 active; shares compounds with dFosB act-1; purified delta FosB; normalised: neutral wells 0, positive control 100;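 active means highest replicate activation at or above 34% and every replicate reaching that threshold; inconclusive means meets only one of the two criteria; inactive means meets neither criterion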;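 further: higher polarization means more probe DNA bound by delta FosB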
# Active calls of the source: *; ? = inconclusive; / = no result given.
SMILES,S100A4 inh HTS,SR-BI DiI inh,PvdQ inh,dFosB act-1,RAD54 inh,SR-BI uptake up,dFosB act-2
CCN(CC)C(=O)Cn1cc(C(=O)C(=O)NCCCN2CCOCC2)c2ccccc21,-2.4,-20.6,-0.5,-11.0,-2.9,/,/
O=C(N/N=C/c1ccc(-c2ccccc2Cl)o1)c1ccccc1,/,22.6,-3.5,32.0*,/,-22.6,0.3
CC(=O)N(C)C[C@H]1Oc2ncc(-c3cccnc3)cc2C(=O)N([C@H](C)CO)C[C@H]1C,6.7,/,/,/,-1.5,/,/
C[C@@H]1CN([C@H](C)CO)C(=O)Cc2cc(NC(=O)NC3CCCCC3)ccc2O[C@H]1CN(C)Cc1ccc(-c2ccccc2)cc1,1.2,/,/,/,0.7,/,/
CN1C(=O)c2cc(NC(=O)c3ccc(C(F)(F)F)cc3)ccc2OC[C@@H]2O[C@H](CC(=O)O)CC[C@@H]21,-3.1,/,/,/,7.3,/,/
C=CCN(c1ccccc1)S(=O)(=O)c1cccc(C(=O)Nc2nc3ccccc3[nH]2)c1,/,31.4,14.8,47.4*,8.0,-31.4,0.5
COc1ccc(CN(C)C[C@@H]2OCCCC[C@@H](C)Oc3ccc(NC(=O)Cc4ccccc4)cc3C(=O)N([C@H](C)CO)C[C@@H]2C)cc1,/,/,/,/,10.1,/,/
COc1ccc(/C=N/NC(=O)c2[nH]nc3c2CCc2ccccc2-3)cc1OC,-5.9,32.7,-10.5,88.1*,/,-32.7,3.0
COc1ccc(N2CC(C(=O)Nc3cccc(S(=O)(=O)N4CCCC4)c3)CC2=O)c(OC)c1 (stereo unspecified),25.2,17.6,-2.7,-9.6,-2.8,-17.5,/
C[C@@H]1CN([C@@H](C)CO)C(=O)c2cc(/C=C/c3ccccc3)cnc2O[C@H]1CN(C)C(=O)c1cnccn1,-6.1,/,/,/,5.9,/,/
O=C(N/N=C\c1cccnc1)c1cc(-c2ccc(Cl)s2)[nH]n1,-0.5,-3.2,4.0,32.9*,/,3.2,3.2
O=C(C[C@H]1C=C[C@@H](NC(=O)c2ccc(F)cc2)[C@H](CO)O1)NCc1ccncn1,5.9,/,/,/,-2.1,/,/
O=C(c1cccnc1)N1C[C@@H]2[C@H](c3ccccc31)[C@@H](CO)N2C(=O)Nc1ccccc1F,3.3,/,/,/,-6.8,/,/
CC1=C2[C@@H](c3ccccc3)OB(O)C[C@@H]2[C@@H]2C(=O)N(Cc3ccccc3)C(=O)[C@@H]2C1,-2.6,/,/,/,/,/,/
COc1ccc(NS(=O)(=O)c2ccc(O)c(NC(=O)c3ccc(S(=O)(=O)N4CCCC4)cc3)c2)cc1,-0.5,/,-13.2,20.3*,-4.3,/,-0.2
Cc1ccc(-c2cnc3c(c2)C(=O)N([C@@H](C)CO)C[C@H](C)[C@@H](CN(C)C(=O)Cc2ccccc2)O3)cc1,2.1,/,/,/,12.6,/,/
O=C(COC(=O)/C=C/c1cccc(C(F)(F)F)c1)NC(=O)NCc1ccccc1,-3.6,-43.0,7.4,24.5*,3.0,43.0,1.6
CC(C)NC(=O)Nc1ccc2c(c1)C(=O)N([C@@H](C)CO)C[C@H](C)[C@@H](CN(C)C(=O)CCC(F)(F)F)OCCCC[C@H](C)O2,3.8,/,/,/,4.2,/,/
CN(CC(=O)Nc1ccc(F)cc1)C(=O)CCc1nc2sc3c(c2c(=O)[nH]1)CCCC3,-2.0,19.2,-8.3,11.5,-2.0,-19.2,/
Cc1ccc(C(=O)Nc2nc(C)c(C(=O)Nc3ccc4c(c3)CCC4)s2)cc1,-5.7,62.3,-9.4,20.8*,-9.1,-62.3,-1.7
COc1ccc(CNC(=O)CSc2nnc3c(n2)[nH]c2ccc(OC)cc23)cc1,0.4,/,-8.2,40.0*,/,/,-2.0
COc1ccc2cc(C(=O)Nc3ccc(Cl)cc3)sc(=O)c2c1OC,/,28.8,-5.1,70.7*,/,-28.8,5.4
CN(C)C(=O)C[C@@H]1CC[C@@H]2[C@H](COC[C@H](O)CN2C(=O)C2CCCC2)O1,/,/,/,/,-0.4,/,/
N#C/C(=C\c1c(N2CCN(Cc3ccccc3)CC2)nc2ccccn2c1=O)S(=O)(=O)c1ccccc1,-13.0,-21.0,-5.5,32.3*,/,21.0,2.7
COc1cc(/C=N/NC(=O)c2cccnc2)ccc1OCC(=O)Nc1c(C)cc(C)cc1C,/,71.0*,-5.2,25.6*,-1.1,-71.0,5.7
SMILES,S100A4 inh HTS,SR-BI DiI inh,PvdQ inh,dFosB act-1,RAD54 inh,SR-BI uptake up,dFosB act-2
CCCCC(CCC(=O)O)(C(=O)OCC)c1csc(Nc2ccccc2)n1 (stereo unspecified),/,-13.1,-9.9,-14.9,3.7,13.1,/
Cn1c(SCC(=O)Nc2ccc(F)cc2)nc2c([nH]c3ccccc32)c1=O,1.9,/,-6.8,21.2*,7.1,/,-0.7
CCC(=O)N1[C@@H](CO)[C@@H](c2ccc(-c3ccc(C#N)cc3)cc2)C12CN(C(C)=O)C2,-9.8,/,/,/,/,/,/
CN(C)C(=O)c1ccc(-c2ccc([C@@H]3[C@H](CO)N4CCCCN(CC5CCOCC5)C[C@@H]34)cc2)cc1,17.4,/,/,/,0.7,/,/
C#CCOCCOCCOCCNc1nc(N2CCN(C(=O)[C@H](Cc3ccc(O)cc3)n3cc([C@@H](N)C(C)CC)nn3)CC2)nc(N2CCN(C(=O)[C@H](Cc3cc4ccccc4[nH]3)n3cc([C@@H](N)C(C)CC)nn3)CC2)n1 (stereo partly specified),/,-14.2,15.8,39.6*,7.0,14.2,-6.6
COc1ccc(N(CC(=O)N2CCc3ccccc32)S(=O)(=O)c2c(C)n[nH]c2C)cc1,/,-1.0,-5.9,36.5*,8.3,1.0,2.4
Cc1ccccc1-n1nnnc1SCC(=O)NNC(=O)c1ccc(NC(=O)CC#N)cc1,-3.6,15.7,4.2,47.4*,5.7,-15.7,0.3
Cc1c(C)c2ccc(OCC(=O)Nc3nccs3)cc2oc1=O,-9.2,-14.3,-19.2,31.5*,-16.7,14.3,0.6
O=C(C[C@@H]1C[C@H]2c3cc(NC(=O)Cc4ccncc4)ccc3O[C@H]2[C@@H](CO)O1)NCC1CC1,4.7,/,/,/,-4.7,/,/
COc1ccc(Cl)cc1C(=O)NC(=S)Nc1nc(C)cc(C)n1,2.6,42.8,-10.0,-11.0,-5.1,-42.8,/
CCc1ccc(-n2nnnc2SCC(=O)Nc2ccc(NC(C)=O)cc2)cc1,-4.3,0.7,-0.1,17.8*,0.9,-0.7,8.5
Cc1cc(OCC(=O)Nc2cc(-c3nn4c(C)nnc4s3)ccc2C)ccc1Cl,-1.8,32.6,-4.1,37.7*,9.6,-32.6,5.1
CCCOc1ccc(-c2c(C(=O)N/N=C/c3ccccc3)nnn2-c2nonc2N)cc1,-0.6,76.5*,-10.0,29.6*,/,-76.5,-1.1
CCCNC(=O)Nc1ccc2c(c1)C(=O)N(C)C[C@H](OC)[C@H](C)CN(Cc1ccc(-c3ccccn3)cc1)[C@@H](C)CO2,/,/,/,/,-0.6,/,/
